Screening results: PubChem, Broad Institute
An excerpt weighted towards active compounds, which were near 5.9% of everything screened.
KDM4C inh = KDM4C (human) demethylase inhibition. GST-KDM4C 2-372, H3K9me3 peptide, LANCE TR-FRET. Q9H3R0. actives 0.15% (n = 96,000). AID 720574. inhibition, % at 12.5 µM;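 active = mean replicate inhibition above about 25%, with at least 55% of replicates also reaching it, limit read from the data, passing the limit was not always enough; inconclusive = only one of those two conditions met; inactive = neither condition met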
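Material: GST-tagged GASC-1 (JMJD2C) catalytic fragment, aa 2-372 / Quantity: enzyme final amount 10 nM / Medium: HEPES buffer, pH 7.5, plus ascorbate / Doses: one test concentration per compound / Incubation: 30 min reaction, 60 min detection, RT / Measured by: LANCE TR-FRET / Read-out: inhibition from TR-FRET ratio decrease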
IDH1 mut inh = IDH1 R132H (human) inhibition; O75874; IDH1 R132H reductase, diaphorase/resazurin fluorescence, 60 min; inhibition, % at 10 µM; actives 0.18% (n = 70,000); in the data active = inhibition above about 34%; inconclusive = no clear call, values can overlap the other calls; inactive = below about 11%
Target sequence (O75874 whole entry R132H): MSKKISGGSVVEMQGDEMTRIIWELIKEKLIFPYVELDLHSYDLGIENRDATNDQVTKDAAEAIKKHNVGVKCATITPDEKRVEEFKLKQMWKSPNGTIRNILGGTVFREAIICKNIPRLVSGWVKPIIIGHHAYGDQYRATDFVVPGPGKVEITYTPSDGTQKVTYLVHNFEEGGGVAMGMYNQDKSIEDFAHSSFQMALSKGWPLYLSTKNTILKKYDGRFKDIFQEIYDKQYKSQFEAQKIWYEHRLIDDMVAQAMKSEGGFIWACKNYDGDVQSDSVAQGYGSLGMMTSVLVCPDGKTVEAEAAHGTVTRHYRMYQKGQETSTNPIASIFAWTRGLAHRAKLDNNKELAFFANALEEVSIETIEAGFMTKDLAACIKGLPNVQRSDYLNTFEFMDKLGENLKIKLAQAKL
T cruzi growth-1 = inhibitors of T. cruzi proliferation; inhibition, % at 8.34 µM; AID 624255; actives 5.9% (n = 77,000); T. cruzi beta-gal in NIH3T3, GalScreen luminescence, 90 h;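 active = mean inhibition above about 93%, with at least 55% of replicates each passing it, limit read from the data, passing the limit was not always enough; inconclusive = only one of those two conditions holds; inactive = neither condition holds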
Pf Dd2 growth = blocks growth of Plasmodium falciparum Dd2 parasites | P. falciparum Dd2 growth, SYBR Green, 72 h; active compounds read low | activity change, % at 10 µM | actives 2.3% (n = 94,000) | AID 1159554; in the data active = activity change below about -80%; inconclusive = no clear call, values can overlap the other calls
T cruzi growth-2 = blocks T. cruzi growth in NIH3T3 host cells; shares compounds with T cruzi growth-1; T. cruzi beta-gal in NIH3T3, GalScreen luminescence, 90 h; inhibition, % at 8.35 µM; actives 72% (n = 5,600);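 active = mean replicate inhibition above about 95% and at least 55% of replicates individually reaching it, limit read from the data; inconclusive = only one of the two criteria is met; inactive = neither criterion is met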
T cruzi growth-3 = Trypanosoma cruzi proliferation inhibition; shares compounds with T cruzi growth-1; T. cruzi beta-gal in NIH3T3, GalScreen luminescence, 90 h; actives 21% (n = 5,600); AID 651740; inhibition, % at 2.09 µM;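 active = mean inhibition above about 95%, with at least 55% of replicates also reaching it, limit read from the data; inconclusive = meets just one of the two conditions; inactive = meets neither condition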
NIH3T3 tox = kills mouse NIH/3T3 fibroblasts; shares compounds with T cruzi growth-1; NIH/3T3 viability, CellTiter-Glo ATP luminescence, 90 h; cytotoxicity (signal decrease), % at 8.35 µM; actives 14% (n = 5,600);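 active = mean signal decrease across replicates above about 35% based on untreated-well scatter, with enough replicates individually passing, limit read from the data; inconclusive = no rule stated though some were filed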
NIH3T3 tox 2 = kills mouse NIH/3T3 fibroblasts; shares compounds with T cruzi growth-1; NIH/3T3 viability, CellTiter-Glo ATP luminescence, 90 h; actives 56% (n = 5,600); inhibition, % at 24.9 µM;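 active = mean loss of cell viability signal at or above a set limit, and enough replicates individually reaching it; inconclusive = meets only the mean limit or only the replicate share; inactive = meets neither condition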
Numbers stand for hits; – = inactive; ? = inconclusive; · = not tested or not shown; + = active, no number; ! = a repeat was not active.

SMILES | KDM4C inh | IDH1 mut inh | T cruzi growth-1 | Pf Dd2 growth | T cruzi growth-2 | T cruzi growth-3 | NIH3T3 tox | NIH3T3 tox 2
C[C@@H]1CCCCO[C@@H](CN(C)Cc2ccc3c(c2)OCO3)[C@H](C)CN([C@@H](C)CO)C(=O)c2cc(NC(=O)Nc3cccc4ccccc34)ccc2O1 | – | · | ? | – | 104 | ? | – | 47
O=C(Nc1cc(F)ccc1F)N1CCCCN2[C@H](CO)[C@@H](c3ccc(-c4cncnc4)cc3)[C@@H]2C1 | – | · | 112.0 | – | – | – | – | –
COc1ccccc1NC(=O)Nc1ccc2c(c1)OC[C@@H](C)N(Cc1ccccc1C(=O)O)C[C@@H](C)[C@H](OC)CN(C)C2=O | – | – | – | – | · | · | · | ·
CO[C@H]1CN(C)C(=O)c2ccc(NC(=O)NC(C)C)cc2OC[C@@H](C)N(Cc2ccccn2)C[C@H]1C | – | – | 109 | – | – | – | – | –
C[C@H]1CN([C@@H](C)CO)C(=O)c2cccc(NC(=O)NC3CCCCC3)c2O[C@H]1CN(C)Cc1ccc(-c2ccccc2)cc1 | – | · | – | – | · | · | · | ·
CN1C(=O)c2cc(NC(=O)c3ccc(F)c(F)c3)ccc2OC[C@H]2O[C@H](CC(=O)N[C@H]3CCN(Cc4ccccc4)C3)CC[C@H]21 | – | · | 102 | · | 107 | – | – | –
CO[C@@H]1CN(C)C(=O)c2cc(NC(=O)Nc3ccc(Cl)c(Cl)c3)ccc2OC[C@H](C)NC[C@H]1C | – | · | – | – | · | · | · | ·
C[C@@H]1CN([C@H](C)CO)S(=O)(=O)c2ccc(-c3ccncc3)cc2O[C@@H]1CN(C)C(=O)c1cccc(F)c1 | – | – | 104 | – | – | – | – | 55
COC(=O)c1ccccc1NC(=O)c1ccc(NC(=O)C(C)Oc2ccc(Cl)cc2C)cc1 (stereo not given) | · | – | · | · | · | · | · | ·
COc1ccc(CN(C)C[C@@H]2Oc3ccc(NS(=O)(=O)c4ccc(C)cc4)cc3CC(=O)N([C@@H](C)CO)C[C@@H]2C)cc1 | – | – | 108 | – | – | – | – | –
COc1cc([C@H]2OC[C@H]3[C@@H]2CO[C@H]3c2cc(OC)c(OC)c(OC)c2)cc(OC)c1OC | · | – | · | · | · | · | · | ·
C[C@@H]1CN([C@H](C)CO)C(=O)c2cc(/C=C/c3ccccc3)cnc2O[C@H]1CN(C)S(=O)(=O)c1ccccc1F | – | – | 109 | – | 113 | – | – | 24
CN1C(=O)c2cc(NC(=O)c3ccc(F)c(F)c3)ccc2OC[C@H]2O[C@H](CC(=O)N[C@H]3CCN(Cc4ccccc4)C3)CC[C@@H]21 | – | · | 108 | · | – | – | – | –
C[C@@H]1CN([C@H](C)CO)C(=O)c2cc(NS(=O)(=O)c3ccc(F)cc3)ccc2O[C@@H](C)CCCCO[C@H]1CN(C)Cc1ccc2c(c1)OCO2 | – | – | 112 | – | 106 | – | – | 104
O=C1C=C(NCCc2ccccc2)CC(c2ccco2)C1 (stereo not given) | · | – | · | · | · | · | · | ·
C[C@H]1CN([C@@H](C)CO)S(=O)(=O)c2ccc(C#CCC3CCCC3)cc2O[C@@H]1CN(C)C(=O)CC1CC1 | · | – | 121 | – | 103 | 113 | – | 105
C[C@@H]1CN([C@@H](C)CO)C(=O)c2cc(NS(=O)(=O)c3ccc(F)cc3)ccc2O[C@@H]1CN(C)S(=O)(=O)c1ccc(Cl)cc1 | – | – | 92 | – | 110 | – | – | 46
COc1cccc(S(=O)(=O)N2CC[C@@H]3[C@H](CO)Nc4ccc(C#Cc5cccnc5)cc4[C@@H]32)c1 | – | · | 110 | – | 108 | – | – | –
Cc1sc2nc3c4ccccc4c(NCc4ccccn4)nn3c(=O)c2c1C | · | – | · | · | · | · | · | ·
CCCC#Cc1ccc2c(c1)O[C@H](CN(C)C(=O)Nc1ccccc1F)[C@H](C)CN([C@H](C)CO)S2(=O)=O | – | · | · | – | · | · | · | ·
C[C@@H]1CCCCO[C@@H](CN(C)C(=O)Nc2cccc3ccccc23)[C@H](C)CN([C@@H](C)CO)C(=O)c2cc(NS(=O)(=O)c3cccs3)ccc2O1 | – | – | 100.6 | – | 107.4 | – | – | –
Cc1ccc(S(=O)(=O)Nc2ccc3c(c2)C(=O)N([C@H](C)CO)C[C@H](C)[C@@H](CN(C)Cc2ccc4c(c2)OCO4)OCCCC[C@@H](C)O3)cc1 | – | · | – | – | · | · | · | ·
COc1ccc(S(=O)(=O)Nc2ccc3c(c2)C(=O)N([C@H](C)CO)C[C@H](C)[C@H](CN(C)Cc2ccc(-c4ccccc4)cc2)O3)cc1 | – | – | – | – | · | · | · | ·
CCOc1c(OC)cccc1C1C(C(=O)Nc2ccccc2OC)=C(C)Nc2ncnn21 (stereo not given) | · | – | · | · | · | · | · | ·
O=C(Nc1cc(F)ccc1F)N1CCCCN2[C@H](CO)[C@H](c3ccc(-c4cncnc4)cc3)[C@H]2C1 | – | · | 112.1 | – | 107.2 | – | – | –
SMILES | KDM4C inh | IDH1 mut inh | T cruzi growth-1 | Pf Dd2 growth | T cruzi growth-2 | T cruzi growth-3 | NIH3T3 tox | NIH3T3 tox 2
Cc1ccc(C)c(OCCNS(=O)(=O)c2cc([N+](=O)[O-])ccc2C)c1 | · | – | · | · | · | · | · | ·
CN(C)C(=O)[C@@H]1[C@@H](CO)[C@@H]2Cn3c(ccc(-c4ccccc4)c3=O)[C@H]1N2C(=O)C1CCC1 | – | · | + | · | – | – | – | –
C[C@H]1CN([C@@H](C)CO)C(=O)Cc2cc(NC(=O)Cc3cn(C)c4ccccc34)ccc2O[C@H]1CN(C)Cc1ccc(Cl)c(Cl)c1 | – | – | 100 | – | 107 | – | – | –
CC(C)NC(=O)N1CCCCN2[C@H](CO)[C@H](c3ccc(C#Cc4ccccc4F)cc3)[C@@H]2C1 | – | · | 96 | – | 110 | – | 42 | 77
Cc1ccc(NC(=O)CSc2nc(C)cc(-c3ccc(Cl)cc3)n2)cc1 | · | – | · | · | · | · | · | ·
CC(C)C#Cc1ccc([C@@H]2[C@@H](C#N)N(C(=O)c3cccc(F)c3)[C@H]2CO)cc1 | – | · | 97 | – | 103 | – | – | –
COc1ccc(S(=O)(=O)N(C)CC(=O)Nc2cc(C(F)(F)F)ccc2Cl)cc1 | · | – | · | · | · | · | · | ·
C[C@@H](O)C#Cc1ccc([C@H]2[C@@H](CO)N3CCCCN(C(=O)c4ccc(F)cc4)C[C@H]23)cc1 | – | · | 99 | – | 102 | – | – | –
COc1cccc(-c2ccc3c(c2)O[C@@H](CN(C)Cc2cncnc2)[C@H](C)CN([C@H](C)CO)S3(=O)=O)c1 | – | – | ? | – | ? | – | 39 | 72
COc1cccc(-c2ccc3c(c2)[C@@H]2[C@@H](CCN2S(=O)(=O)c2ccccc2C)[C@H](CO)N3)c1 | – | · | – | – | · | · | · | ·
COc1ccc(S(=O)(=O)N(C)C[C@H]2OCCCC[C@H](C)Oc3ccc(NC(=O)Cc4ccccc4)cc3C(=O)N([C@@H](C)CO)C[C@H]2C)cc1 | – | – | – | ? | · | · | · | ·
Cc1ccc(OCC(=O)Nc2cccc(-c3nc4cc(Cl)ccc4o3)c2C)cc1C | · | – | · | · | · | · | · | ·
